Hits are enriched below; roughly 3.2% of the tested compounds scored in any of these assays.
Ecoli rRNA inh = inhibits bacterial ribosomal RNA function over humanized ribosomes | E. coli WT GFP vs humanized-ribosome RFP mutants, fluorescence, 24 h; stronger effect = lower value; DMSO median 0, no signal -100 | GFP signal change (wild-type ribosome), % (no concentration beside the values) | actives 1.6% (n = 350,000) | AID 720706;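 active means significant combined selectivity score with lowered wild-type GFP, culture density cut under 30%, mutant RFP and density less affected; inactive means any of these conditions unmet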
DENV2 CPE rescue = protects cells from dengue virus 2 cytopathic effect | DENV2-infected cells, cytopathic effect rescue, plate reader | CPE inhibition, % at 9.99 µM | actives 1.7% (n = 350,000) | AID 651640; in the data active means CPE inhibition above about 20%, passing the limit was not always enough; inconclusive means no clear call, values can overlap the other calls; tested in BHK-21 cells
PfHsp90 set2 = inhibits growth of yeast expressing Plasmodium falciparum Hsp90; S. cerevisiae expressing PfHsp90, BacTiter-Glo ATP, 48 h; yeast lacking PDR1 and PDR3 efflux regulators; inhibition, % at 9.4 µM; actives 0.32% (n = 310,000);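 active means every replicate shows inhibition above about 80%, whatever the replicate mean, limit read from the data; inconclusive means mean inhibition reaches the set limit but some replicate falls short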
S100A4 inh HTS = S100A4-myosin IIA interaction inhibition | P26447 | S100A4/TAMRA-MyoIIA peptide fluorescence polarization | inhibition, % at 10.7 µM | actives 0.14% (n = 360,000);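 active means mean inhibition of at least 70% across replicates, with every replicate also reaching that level; inconclusive means mean inhibition reaches 70% but some replicates fall short; inactive means mean inhibition below 70%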
Target sequence (P26447 whole entry, looked up): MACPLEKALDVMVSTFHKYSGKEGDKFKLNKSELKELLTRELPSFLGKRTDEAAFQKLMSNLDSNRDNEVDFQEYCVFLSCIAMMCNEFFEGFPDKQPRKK
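incubation = readout 5 min after mixing, signal stable up to 60 min | system = S100A4 monomer protein | buffer or medium = HEPES pH 7.2 with CaCl2, KCl, NaCl, DTT, Triton | benchmarks = neutral control DMSO, positive control TFP | also added = fluorescent myosin IIA peptide, 5 nM | compound dosing = one concentration per compound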
MLL AF4-AF9 inh = blocks AF4 peptide binding to human AF9 | P42568 | AlphaScreen, biotin-AF4 peptide binding to FLAG-AF9 | inhibition, % at 10 µM | actives 0.47% (n = 350,000) | AID 651704;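 active means every replicate reaching a set inhibition limit, whatever the replicate mean, cut at about 25% in these data; inconclusive means mean inhibition reaches that limit but some replicates miss it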
Target sequence (P42568 whole entry, looked up): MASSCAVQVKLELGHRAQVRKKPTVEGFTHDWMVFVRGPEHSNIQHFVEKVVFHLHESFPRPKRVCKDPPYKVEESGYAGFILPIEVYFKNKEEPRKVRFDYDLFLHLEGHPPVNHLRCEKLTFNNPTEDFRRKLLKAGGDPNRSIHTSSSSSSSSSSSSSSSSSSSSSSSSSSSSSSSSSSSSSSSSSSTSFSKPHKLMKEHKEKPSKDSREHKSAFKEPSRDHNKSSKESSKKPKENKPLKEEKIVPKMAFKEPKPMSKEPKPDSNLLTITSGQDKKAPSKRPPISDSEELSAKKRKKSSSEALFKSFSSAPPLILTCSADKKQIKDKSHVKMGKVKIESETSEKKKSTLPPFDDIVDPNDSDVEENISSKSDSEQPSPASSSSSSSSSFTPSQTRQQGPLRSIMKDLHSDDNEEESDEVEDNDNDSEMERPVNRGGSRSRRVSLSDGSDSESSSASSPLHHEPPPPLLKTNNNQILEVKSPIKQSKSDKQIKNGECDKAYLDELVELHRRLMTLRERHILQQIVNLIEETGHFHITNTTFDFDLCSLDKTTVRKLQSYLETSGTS
Cneo AK release = Cryptococcus neoformans lysis via adenylate kinase release; C. neoformans lysis, adenylate kinase release luminescence, 4 h; normalised: neutral wells 0, clomiphene wells 100; lysis activity, % at 15 µM; actives 0.2% (n = 360,000); AID 651654;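 active means mean lysis activity across replicates of at least 80%, whatever share of replicates individually reach that level; inactive means mean lysis activity below 80%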
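Test system: log-phase Cryptococcus neoformans yeast cells. Input: 5 × 10^6 yeast cells/mL. Medium: fresh YPD growth medium. Doses: single dose. Incubation: static 4 h at 37 °C with compound, 1 h detection. Measured by: luminescent adenylate kinase detection reagent. Read-out: signal increase indicating cell lysis. Benchmarks: Clomiphene.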
Hits are given with their value; . = inactive; ? = inconclusive; / = not tested or not shown; + = active, no number.

SMILES	Ecoli rRNA inh	DENV2 CPE rescue	PfHsp90 set2	S100A4 inh HTS	MLL AF4-AF9 inh	Cneo AK release
C/C=C/c1ccc(C2[C@@H]3CN(Cc4cocn4)C[C@H]2N3)cc1 (stereo partly specified)	.	.	/	.	29	/
CC[N+](C)(CC)CCCCOc1ccc2c(c1)C(=O)c1cc(OCCCC[N+](C)(CC)CC)ccc1-2	-53	.	.	.	.	.
CCCNC(=O)[C@@H]1[C@@H](CO)[C@@H]2Cn3c(cccc3=O)[C@@H]2N1CC	.	.	/	.	.	/
BrCC1C[n+]2c(SCc3ccccc3)nc3sc4c(c3c2O1)CCCC4 (stereo unspecified)	.	.	.	.	.	.
O=[N+]([O-])c1oc2ccc3ccccc3c2c1CCO	.	.	136	.	.	/
O=[N+]([O-])c1ccc(N2CC2)c([N+](=O)[O-])c1	-16	.	.	.	.	.
Oc1cccc2nc3ccccc3nc12	/	111	.	.	.	.
C[C@H]1CCCC(=O)CCCCCc2cc(O)cc(O)c2C(=O)O1	/	.	.	.	.	.
Cc1cccc(S(=O)(=O)N2[C@@H]3c4ccc(-c5cccc(F)c5)c(=O)n4C[C@H]2[C@H](CO)[C@H]3C(=O)O)c1	.	.	/	.	/	.
O=C(NCC1=C(c2ccc3ccccc3c2)C[C@@H]2CC[C@H]1N2Cc1ccco1)c1ccc([N+](=O)[O-])cc1	.	.	/	.	28	.
COc1cccc2c1C(=O)c1c(O)c3c(c(O)c1C2=O)CC(O)(C(C)=NO)CC3OC1CC(N)C(O)C(C)O1 (stereo unspecified)	.	.	.	+	?	/
Oc1cc(Cl)c(Cl)c(Cl)c1Cl	.	.	104	.	.	.
CCOC(=O)[C@]12Cc3cc(OC)ccc3[C@H]1N(CCC(=O)OC)C(=O)c1cc(OC)ccc12	.	.	/	.	.	/
Cc1cccc(NP(=O)(Oc2ccccc2F)Oc2ccccc2F)c1C	-29	.	.	.	.	.
C[C@H](CO)N1C[C@H](C)[C@H](CN(C)C(=O)Oc2cccc3ccccc23)OCc2cn(nn2)CCCC1=O	.	/	/	/	/	/
O=C(Cc1cccnc1)N1CCCCN2[C@H](CO)[C@H](c3ccc(C#CC4CC4)cc3)[C@@H]2C1	/	.	/	.	.	.
CCCCCCOc1ccc(CN2CCN(C)CC2)cc1	-25	.	/	.	.	/
CN1CC(C(=O)c2ccc(Cl)cc2)C(c2ccc(N(C)C)cc2)C1 (stereo unspecified)	.	.	.	.	40	/
C=CCc1cc(OC)c2c(c1)OCO2	.	.	.	.	.	.
Nc1cnn(-c2ccccc2)c(=O)c1Cl	.	30	.	.	.	.
c1ccc(CCCN2CCN(CCOC(c3ccccc3)c3ccccc3)CC2)cc1	/	.	.	.	.	.
COC(=O)C1=C(c2ccc(Cl)c(C(F)(F)F)c2)C[C@@H]2CC[C@H]1N2C(=O)NCc1cc(C)oc1C(F)(F)F	.	25	.	.	.	.
CCOC(=O)c1cc2cc(OC)ccc2n1C1CCN(Cc2ccccc2)CC1	.	35	/	.	.	/
CN1CCN(c2ccc(C(N)=O)cc2[N+](=O)[O-])CC1	/	/	.	/	/	/
COC(=O)[C@@H]1[C@@H](CO)[C@@H]2Cn3c(ccc(-c4ccccc4)c3=O)[C@H]1N2C(=O)c1ccccc1F	.	/	/	/	/	/
SMILES	Ecoli rRNA inh	DENV2 CPE rescue	PfHsp90 set2	S100A4 inh HTS	MLL AF4-AF9 inh	Cneo AK release
CC(=O)Nc1ccc(C2CN(C)CC2C(=O)c2ccc(Cl)cc2)cc1 (stereo unspecified)	.	.	.	.	.	/
NC1=C([N+](=O)[O-])C(c2ccc3c(c2)OCO3)c2c(c3ccccc3oc2=O)O1 (stereo unspecified)	-29	.	/	.	.	/
Cc1c(C(c2ccc(O)cc2)c2c(O)c3ccccc3oc2=O)c(=O)n(-c2ccccc2)n1C (stereo unspecified)	-14	.	.	.	.	/
C/C=C/c1ccc2c(c1)OCO2	.	20	.	.	/	.
COC(=O)[C@@H]1[C@@H](CO)[C@@H]2Cn3c(ccc(/C=C/c4ccccc4)c3=O)[C@H]1N2C(=O)C1CCC1	.	.	/	.	.	.
COC(=O)[C@@H]1[C@@H](CO)[C@@H]2Cn3c(ccc(C4=CCCCC4)c3=O)[C@H]1N2CC1CCCCC1	.	.	/	.	.	/
CN1C(=O)/C(=C\c2ccc(Br)s2)C(=O)NC1=S	.	.	.	.	.	.
O=C(NCC1=C(c2ccc3ccccc3c2)C[C@@H]2CC[C@H]1N2Cc1ccco1)c1ccncc1	.	.	/	.	.	.
CCC(=O)N1N=C(c2c(O)n(CCc3ccccc3)c(=O)[nH]c2=O)CC1c1ccc(OC)c(OC)c1 (stereo unspecified)	-28	.	/	.	/	.
Cc1ccccc1O	/	.	.	.	.	.
COC(=O)[C@@H]1[C@@H](CO)[C@@H]2Cn3c(ccc(-c4ccccc4)c3=O)[C@H]1N2CCc1ccccc1	.	.	/	.	.	.
COC(=O)[C@H]1[C@H](CO)[C@H]2Cn3c(ccc(-c4cccc(F)c4)c3=O)[C@@H]1N2C(=O)CC1CC1	.	.	/	.	.	.
C[C@]12C=CC(=O)C=C1C=C[C@@H]1C2CC[C@]2(C)C(=O)CCC12 (stereo partly specified)	-28	.	.	.	.	.
O=S(=O)(NC1CCCCCCC1)OCC(Cl)(Cl)Cl	.	34	/	.	.	.
C[C@H]1C[C@@H](C)C(=O)[C@@H]([C@H](O)CC2CC(=O)NC(=O)C2)C1	/	124	106	.	.	.
C=CCc1ccc2c(c1)OCO2	.	93	/	.	/	/
Cc1nc2ccccc2c(=O)n1/N=C/c1cc(Br)cc(Br)c1O	-22	.	.	.	.	/
C/C=C/c1ccc(C2[C@@H]3CN(Cc4nccs4)C[C@H]2N3)cc1 (stereo partly specified)	.	.	/	.	.	/
O=C(C1CC1)N1C[C@@H]2N[C@H](C1)[C@@H]2c1ccc(-c2ccncc2)cc1	.	?	/	.	.	/
O=C(O)C(Br)Br	.	70	/	.	/	/
COC(=O)[C@@H]1[C@@H](CO)[C@@H]2Cn3c(ccc(-c4ccc(OC)cc4)c3=O)[C@H]1N2C(=O)c1ccccc1F	.	.	/	.	.	.
COC(=O)[C@@H]1[C@@H](CO)[C@@H]2Cn3c(ccc(-c4ccccc4F)c3=O)[C@H]1N2C(C)=O	.	.	/	.	.	.
CCOC(=O)[C@]12Cc3ccccc3[C@H]1N(CCC(=O)OC)C(=O)c1cc(OC)ccc12	.	30	/	.	.	/
CCCCCCCCCCCCCCCC[N+](C)(C)C	/	?	109	.	.	.
